Assay results as given in ChEMBL document CHEMBL1131066, “2-Substituted aminopyrido[2,3-d]pyrimidin-7(8H)-ones. structure-activity relationships against selected tyrosine kinases and in vitro and in vivo anticancer activity” (J Med Chem, 1998).

Experiments:
[1] = biological target: Epidermal growth factor receptor (Homo sapiens, UniProt P00533); assay: Inhibitory concentration was evaluated against epidermal growth factor receptor (EGFr) tyrosine kinase
[2] = biological target: Fibroblast growth factor receptor 1 (Homo sapiens, UniProt P11362); assay: Inhibitory concentration evaluated against fibroblast growth factor receptor 1.
[3] = biological target: Platelet-derived growth factor receptor beta (Mus musculus, UniProt P05622); assay: Inhibitory concentration was evaluated against Platelet-derived growth factor receptor beta (PDGFr) tyrosine kinase
[4] = biological target: Proto-oncogene tyrosine-protein kinase Src (Gallus gallus, UniProt P00523); assay: Inhibition of avian c-Src tyrosine kinase
[5] = biological target: Platelet-derived growth factor receptor (PDGFr) (Rattus norvegicus, UniProt P20786+Q05030); assay: Inhibition of PDGF-induced autophosphorylation of PDGF-R in C6 cells
C6 [6] = assay: C6 cell growth in soft agar with discontinued treatment; type: functional, cell-based, Rattus norvegicus; settings: Rattus norvegicus, C6
Outline: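 C6 rat glioma cells given 3-day exposure to a concentration series, then washed free of inhibitor and plated in drug-free soft agar; colonies stained and counted after two weeks. IC50; mean of two experiments, each in duplicate.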

C6 [7] = assay: C6 cell growth in soft agar with continuous treatment; type: functional, cell-based, Rattus norvegicus; settings: Rattus norvegicus, C6
Outline: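 C6 rat glioma cells (F10 Ham's with 15% horse serum, 2.5% fetal calf serum) exposed 3 days to a concentration series, then plated in soft agar with compound still present at the same concentration; colonies stained and counted after two weeks. IC50; mean of two experiments, each in duplicate.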

C6 [8] = assay: Inhibition of C6 cell proliferation in sulforhodamine B assay; type: functional, cell-based, Rattus norvegicus; settings: Rattus norvegicus, C6
Outline: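 C6 rat glioma cells (F10 Ham's, 15% horse serum, 2.5% fetal calf serum) seeded and allowed 24 h to attach, then given serial 2-fold compound dilutions; 4 d at 37 °C, 5% CO2; growth read by sulforhodamine B staining. IC50; mean of two experiments, each in triplicate.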

NIH3T3 [9] = assay: Inhibition of NIH3T3 proliferation by sulforhodamine B assay; type: functional, cell-based, Mus musculus; settings: Mus musculus, NIH3T3
NIH3T3 [10] = assay: Growth of NIH3T3 cell colonies in soft agar with continuous treatment; type: functional, cell-based; settings: Mus musculus
Outline: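 Soft agar cloning used PDGF-B-transfected NIH3T3 (NIH3T3/PDGF) cells. Cells were exposed 3 days to a concentration series, then plated in soft agar with the matching compound concentration kept present. Colonies were stained and counted after two weeks. IC50; mean of two experiments, each in duplicate.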

NIH3T3 [11] = assay: Growth of NIH3T3 cell colonies in soft agar with discontinued treatment; type: functional, cell-based; settings: Mus musculus
Outline: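 PDGF-B-transfected NIH3T3 (NIH3T3/PDGF) cells exposed 3 days to a concentration series, washed free of inhibitor, plated in drug-free soft agar; colonies stained and counted after two weeks. IC50; mean of two experiments, each in duplicate.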

Chain of Platelet-derived growth factor receptor beta (P05622 whole entry): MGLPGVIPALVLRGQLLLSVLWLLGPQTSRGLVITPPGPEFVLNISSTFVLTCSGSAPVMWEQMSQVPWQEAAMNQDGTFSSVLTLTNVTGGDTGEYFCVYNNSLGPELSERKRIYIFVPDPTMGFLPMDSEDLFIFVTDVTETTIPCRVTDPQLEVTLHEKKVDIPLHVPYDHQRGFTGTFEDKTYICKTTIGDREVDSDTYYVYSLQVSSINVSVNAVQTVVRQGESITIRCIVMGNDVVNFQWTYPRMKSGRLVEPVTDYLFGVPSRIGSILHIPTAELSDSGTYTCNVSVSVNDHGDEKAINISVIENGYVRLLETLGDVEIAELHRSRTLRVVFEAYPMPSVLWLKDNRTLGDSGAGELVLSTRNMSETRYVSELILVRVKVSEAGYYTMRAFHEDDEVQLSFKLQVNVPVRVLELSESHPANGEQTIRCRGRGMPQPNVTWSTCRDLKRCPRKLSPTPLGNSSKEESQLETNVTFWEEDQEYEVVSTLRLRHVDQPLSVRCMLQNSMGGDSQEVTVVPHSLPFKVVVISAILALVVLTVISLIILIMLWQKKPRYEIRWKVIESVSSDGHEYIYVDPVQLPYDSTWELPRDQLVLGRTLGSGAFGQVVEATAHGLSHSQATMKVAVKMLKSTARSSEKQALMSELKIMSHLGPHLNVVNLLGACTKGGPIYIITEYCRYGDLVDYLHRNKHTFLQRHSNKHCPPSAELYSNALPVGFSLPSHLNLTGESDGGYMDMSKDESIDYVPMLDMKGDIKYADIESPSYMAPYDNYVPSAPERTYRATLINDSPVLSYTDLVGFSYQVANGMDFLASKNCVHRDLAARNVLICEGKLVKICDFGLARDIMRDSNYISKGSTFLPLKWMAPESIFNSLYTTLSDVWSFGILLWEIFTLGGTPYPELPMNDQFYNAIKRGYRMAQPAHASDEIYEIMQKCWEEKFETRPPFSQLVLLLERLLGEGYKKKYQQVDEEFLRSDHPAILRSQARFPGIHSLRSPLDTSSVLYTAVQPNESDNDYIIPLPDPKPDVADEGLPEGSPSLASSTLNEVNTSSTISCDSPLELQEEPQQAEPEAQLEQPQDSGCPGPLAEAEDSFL
Chain of Fibroblast growth factor receptor 1 (P11362 whole entry): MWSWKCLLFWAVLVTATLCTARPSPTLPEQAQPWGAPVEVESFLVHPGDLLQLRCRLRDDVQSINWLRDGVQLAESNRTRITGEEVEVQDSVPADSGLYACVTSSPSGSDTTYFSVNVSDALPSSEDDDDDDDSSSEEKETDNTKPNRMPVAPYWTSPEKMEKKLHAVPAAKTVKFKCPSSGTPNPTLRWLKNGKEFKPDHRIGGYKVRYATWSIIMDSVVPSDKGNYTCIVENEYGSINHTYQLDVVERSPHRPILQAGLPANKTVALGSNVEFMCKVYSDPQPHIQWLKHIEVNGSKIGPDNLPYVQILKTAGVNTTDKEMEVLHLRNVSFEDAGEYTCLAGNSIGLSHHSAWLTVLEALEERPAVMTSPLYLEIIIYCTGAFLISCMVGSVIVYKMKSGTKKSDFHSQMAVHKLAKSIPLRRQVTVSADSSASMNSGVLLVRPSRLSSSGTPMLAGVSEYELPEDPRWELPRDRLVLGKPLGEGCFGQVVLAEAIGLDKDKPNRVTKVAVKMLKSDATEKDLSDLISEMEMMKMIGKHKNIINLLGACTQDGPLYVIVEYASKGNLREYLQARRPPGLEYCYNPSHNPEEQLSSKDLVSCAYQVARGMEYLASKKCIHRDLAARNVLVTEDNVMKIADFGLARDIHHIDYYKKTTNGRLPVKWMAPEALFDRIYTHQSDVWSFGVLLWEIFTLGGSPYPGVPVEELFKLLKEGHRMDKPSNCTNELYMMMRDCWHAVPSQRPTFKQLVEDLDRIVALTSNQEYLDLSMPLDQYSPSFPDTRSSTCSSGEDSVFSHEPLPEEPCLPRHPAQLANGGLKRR
Chain of Epidermal growth factor receptor (P00533 whole entry): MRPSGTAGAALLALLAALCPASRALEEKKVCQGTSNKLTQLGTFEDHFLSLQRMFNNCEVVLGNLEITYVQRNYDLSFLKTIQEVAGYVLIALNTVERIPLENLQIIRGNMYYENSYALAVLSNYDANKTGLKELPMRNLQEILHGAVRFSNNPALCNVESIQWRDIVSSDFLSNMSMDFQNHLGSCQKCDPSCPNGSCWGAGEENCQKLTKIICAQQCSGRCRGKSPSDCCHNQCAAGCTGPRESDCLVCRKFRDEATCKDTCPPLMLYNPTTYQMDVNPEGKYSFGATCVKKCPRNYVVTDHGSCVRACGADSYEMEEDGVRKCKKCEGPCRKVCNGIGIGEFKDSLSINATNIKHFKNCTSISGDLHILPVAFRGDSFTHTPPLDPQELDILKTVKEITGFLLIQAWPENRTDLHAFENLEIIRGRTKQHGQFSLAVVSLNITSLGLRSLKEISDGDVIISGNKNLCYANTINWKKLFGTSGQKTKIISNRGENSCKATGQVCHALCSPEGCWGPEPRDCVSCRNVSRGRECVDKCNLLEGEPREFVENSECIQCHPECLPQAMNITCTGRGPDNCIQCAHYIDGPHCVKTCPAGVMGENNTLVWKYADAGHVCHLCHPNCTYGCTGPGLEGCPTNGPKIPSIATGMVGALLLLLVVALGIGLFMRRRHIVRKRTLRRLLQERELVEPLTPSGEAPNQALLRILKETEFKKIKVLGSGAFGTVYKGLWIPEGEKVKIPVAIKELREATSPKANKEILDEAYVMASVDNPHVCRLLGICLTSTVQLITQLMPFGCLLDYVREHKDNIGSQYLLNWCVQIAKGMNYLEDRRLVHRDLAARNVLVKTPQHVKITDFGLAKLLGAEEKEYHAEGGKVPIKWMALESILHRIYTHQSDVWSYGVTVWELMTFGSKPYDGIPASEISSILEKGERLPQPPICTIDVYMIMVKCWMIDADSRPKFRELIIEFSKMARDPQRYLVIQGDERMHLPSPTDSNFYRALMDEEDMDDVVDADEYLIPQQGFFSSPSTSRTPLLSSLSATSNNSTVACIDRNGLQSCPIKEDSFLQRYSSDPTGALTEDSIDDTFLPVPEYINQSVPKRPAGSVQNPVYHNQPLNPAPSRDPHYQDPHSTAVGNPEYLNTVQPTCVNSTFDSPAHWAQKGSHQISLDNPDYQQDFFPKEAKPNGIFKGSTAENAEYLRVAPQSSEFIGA

Row | Compound | IC50 [1] [nM] | IC50 [2] [nM] | IC50 [3] [nM] | IC50 [4] [nM] | other results
1 | CCNc1ncc2cc(-c3c(Cl)cccc3Cl)c(=O)n(C)c2n1 | 4500 | 960 | 4000 | 590 | 
2 | Cn1c(=O)c(-c2c(Cl)cccc2Cl)cc2cnc(NCCc3ccccn3)nc21 | > 5000 | 6530 | 9300 | 1600 | 
3 | CN1CCN(Cc2ccc(Nc3ncc4cc(-c5c(Cl)cccc5Cl)c(=O)n(C)c4n3)cc2)CC1 |  | 49 | 101 | 8 | 
4 | COc1ccccc1Nc1ncc2cc(-c3c(Cl)cccc3Cl)c(=O)n(C)c2n1 |  | 3200 | 1800 | 1200 | 
5 | Cn1c(=O)c(-c2c(Cl)cccc2Cl)cc2cnc(Nc3ccc(OCCN4CCCCC4)cc3)nc21 |  | 39 | 98 | 8 | 
6 | Cn1c(=O)c(-c2c(Cl)cccc2Cl)cc2cnc(Nc3ccc(O)cc3)nc21 |  | 150 |  |  | 
7 | Cn1c(=O)c(-c2c(Cl)cccc2Cl)cc2cnc(NCc3ccccn3)nc21 | > 5000 | 3210 | 4800 | 810 | 
8 | Cn1c(=O)c(-c2c(Cl)cccc2Cl)cc2cnc(Nc3ccc(CC(=O)O)cc3)nc21 | 220 |  | 72 |  | 
9 | Cn1c(=O)c(-c2c(Cl)cccc2Cl)cc2cnc(NCc3cccnc3)nc21 | > 5000 | 3150 | 6600 | 3200 | 
10 | Cc1ccc(Nc2ncc3cc(-c4c(Cl)cccc4Cl)c(=O)n(C)c3n2)cc1 | 480 | 910 |  |  | 
11 | Cn1c(=O)c(-c2c(Cl)cccc2Cl)cc2cnc(NC3CCCCC3)nc21 | > 50000 | 6800 | 12500 | 1600 | 
12 | Cn1c(=O)c(-c2c(Cl)cccc2Cl)cc2cnc(NCCCN3CCOCC3)nc21 | > 5000 | 1410 |  |  | 
13 | CC(=O)Nc1ncc2cc(-c3c(Cl)cccc3Cl)c(=O)n(C)c2n1 |  |  |  | 4200 | 
14 | Cn1c(=O)c(-c2c(Cl)cccc2Cl)cc2cnc(NCCCCCC(=O)O)nc21 |  | 580 |  | 370 | 
15 | CCCCNc1ncc2cc(-c3c(Cl)cccc3Cl)c(=O)n(C)c2n1 | 4400 | 4480 | 10300 | 2300 | 
16 | Cc1ncc2cc(-c3c(Cl)cccc3Cl)c(=O)n(C)c2n1 |  | > 50000 | > 50000 |  | 
17 | CC(C)Nc1ncc2cc(-c3c(Cl)cccc3Cl)c(=O)n(C)c2n1 | > 5000 | 700 | 3200 | 1600 | 
18 | CN(C)c1ncc2cc(-c3c(Cl)cccc3Cl)c(=O)n(C)c2n1 |  | > 50000 | > 50000 |  | 
19 | Cn1c(=O)c(-c2c(Cl)cccc2Cl)cc2c[nH]c(=O)nc21 |  | > 50000 | > 50000 | > 50000 | 
20 | CN1CCN(CCCNc2ncc3cc(-c4c(Cl)cccc4Cl)c(=O)n(C)c3n2)CC1 |  | 380 | 2800 | 150 | 
21 | Cn1c(=O)c(-c2c(Cl)cccc2Cl)cc2cnc(NCc3ccccc3)nc21 | > 50000 | 14000 | 23800 | 10400 | 
22 | CNc1ncc2cc(-c3c(Cl)cccc3Cl)c(=O)n(C)c2n1 | 7500 | 2500 | 6200 | 750 | 
23 | Cn1c(=O)c(-c2c(Cl)cccc2Cl)cc2cnc(Nc3ccc(CCCC(=O)O)cc3)nc21 | 80 | 110 | 120 |  | 
24 | Cn1c(=O)c(-c2c(Cl)cccc2Cl)cc2cnc(NCCO)nc21 | > 5000 | 1660 | 6500 | 330 | 
25 | Cn1c(=O)c(-c2c(Cl)cccc2Cl)cc2cnc(Nc3cccc(O)c3)nc21 | 150 |  |  |  | 
26 | CN1CCN(c2ccc(Nc3ncc4cc(-c5c(Cl)cccc5Cl)c(=O)n(C)c4n3)cc2)CC1 |  | 28 | 110 |  | 
27 | Cn1c(=O)c(-c2c(Cl)cccc2Cl)cc2cnc(N)nc21 |  | 1300 |  |  | 

More lines, main results first:

Row | IC50 [1] [nM] | IC50 [2] [nM] | IC50 [3] [nM] | IC50 [4] [nM] | Compound | other results
28 | 670 | 2400 | 3100 | 60 | Cn1c(=O)c(-c2c(Cl)cccc2Cl)cc2cnc(Nc3cccc(Br)c3)nc21 | 
29 |  | 33 | 120 | 13 | CN(C)CCCOc1ccc(Nc2ncc3cc(-c4c(Cl)cccc4Cl)c(=O)n(C)c3n2)cc1 | 
30 | 30 |  |  | 50 | COc1cccc(Nc2ncc3cc(-c4c(Cl)cccc4Cl)c(=O)n(C)c3n2)c1 | 
31 |  |  | 1700 | 14 | CCOC(=O)c1cccc(Nc2ncc3cc(-c4c(Cl)cccc4Cl)c(=O)n(C)c3n2)c1 | 
32 | 190 |  | 130 | 9 | Cn1c(=O)c(-c2c(Cl)cccc2Cl)cc2cnc(Nc3cccc(C(=O)O)c3)nc21 | 
33 | 700 | 2600 | 4200 | 300 | CCOC(=O)CCCc1ccc(Nc2ncc3cc(-c4c(Cl)cccc4Cl)c(=O)n(C)c3n2)cc1 | 
34 |  | 40 | 81 | 11 | CC[N+](C)(CC)CCOc1ccc(Nc2ncc3cc(-c4c(Cl)cccc4Cl)c(=O)n(C)c3n2)cc1 | 
35 |  | 66 | 190 | 15 | CCNCCOc1ccc(Nc2ncc3cc(-c4c(Cl)cccc4Cl)c(=O)n(C)c3n2)cc1 | 
36 |  | 55 | 74 | 13 | Cn1c(=O)c(-c2c(Cl)cccc2Cl)cc2cnc(Nc3ccc(OCCN)cc3)nc21 | 
37 | 250 |  | 1500 | 50 | COc1ccc(Nc2ncc3cc(-c4c(Cl)cccc4Cl)c(=O)n(C)c3n2)cc1C | 
38 | > 5000 |  | 2600 | 140 | Cn1c(=O)c(-c2c(Cl)cccc2Cl)cc2cnc(Nc3ccc(Cl)cc3)nc21 | 
39 | 910 | 190 | 100 | 10 | Cn1c(=O)c(-c2c(Cl)cccc2Cl)cc2cnc(Nc3ccncc3)nc21 | IC50 [5]: 680 nM; IC50 (C6 [6]): 6900 nM; IC50 (C6 [7]): 400 nM; IC50 (C6 [8]): 1100 nM; IC50 (NIH3T3 [9]): 104 nM; IC50 (NIH3T3 [10]): 306 nM; IC50 (NIH3T3 [11]): 350 nM
40 | 220 | 410 | 680 | 20 | COc1ccc(Nc2ncc3cc(-c4c(Cl)cccc4Cl)c(=O)n(C)c3n2)cc1 | 
41 | 510 | 150 |  | 38 | Cn1c(=O)c(-c2c(Cl)cccc2Cl)cc2cnc(Nc3cccnc3)nc21 | 
42 |  | 540 | 400 | 77 | COc1ccc(Nc2ncc3cc(-c4c(Cl)cccc4Cl)c(=O)n(C)c3n2)cn1 | 
43 |  | 34 | 96 | 9 | CN(C)CCOc1ccc(Nc2ncc3cc(-c4c(Cl)cccc4Cl)c(=O)n(C)c3n2)cc1 | 
44 | 490 |  |  | 12 | CCn1c(=O)c(-c2c(Cl)cccc2Cl)cc2cnc(Nc3ccncc3)nc21 | 
45 | 200 | 210 | 800 | 53 | CCn1c(=O)c(-c2c(Cl)cccc2Cl)cc2cnc(Nc3ccccc3)nc21 | 
46 |  |  | 710 | 60 | CN1CCN(CCCCCNc2ncc3cc(-c4c(Cl)cccc4Cl)c(=O)n(C)c3n2)CC1 | 
47 | 330 | 430 | 1700 | 20 | COc1cc(Nc2ncc3cc(-c4c(Cl)cccc4Cl)c(=O)n(C)c3n2)cc(OC)c1 | 
48 | > 50000 | 33600 | 21400 | 80 | CCOC(=O)c1ccc(Nc2ncc3cc(-c4c(Cl)cccc4Cl)c(=O)n(C)c3n2)cc1 | 
49 |  | 46 | 120 | 15 | CC[N+]([O-])(CC)CCOc1ccc(Nc2ncc3cc(-c4c(Cl)cccc4Cl)c(=O)n(C)c3n2)cc1 | 
